Hits are enriched below; roughly 2.7% of the tested compounds scored in any of these assays.
NadD block – inhibitors of S. aureus NadD, primary screen, biochemical, colorimetric, uHTS | Nicotinate-nucleotide adenylyltransferase NadD (Staphylococcus aureus N315) | purified NadD enzyme, colorimetric absorbance read-out | inhibition, % at 20 µM | 0.78% of 360,000 active; in the data active means inhibition above about 26%
TPT1 inhibitor – Candida albicans TPT1 enzyme inhibitors, primary screen, biochemical, fluorescence polarization | inhibition, % at 5 µM | 0.81% of 300,000 active | tRNA 2'-phosphotransferase TPT1 (Candida albicans SC5314) | recombinant caTPT1, FP RNA substrate dephosphorylation;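 active means inhibition above the mean of all tested compounds plus 3 SD, set per screening campaign, cut at about 24% in these data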
CSN deneddyl inh – inhibitors of CSN-mediated cullin deneddylation, primary screen, biochemical, fluorescence polarization, uHTS. COP9 signalosome complex subunit 5 (Homo sapiens), Q92905. Purified CSN, SCF-Nedd8-OG deneddylation. inhibition, % at 12.5 µM. 0.38% of 360,000 active. AID 651999, 2013;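 active means pattern-corrected inhibition above about 35%, with an unprinted fluorescence ratio check between 0.5 and 1.5, limit read from the data, passing the limit was not always enough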
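assay system = purified human Csn5 enzyme expressed in HEK293T cells | amount = 0.24 nM enzyme | buffer or medium = Tris/NaCl/DTT buffer, pH 7.5 | reagent = 10 nM SCFSkp2-Nedd8OG | compound = one concentration, 12.5 µM, 0.25% DMSO | times = 90 min reaction at room temperature | signal = FP | read-out basis = % inhibition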
HNF4A DNA FP – change in binding of human HNF4A to DNA, primary screen, biochemical, fluorescence polarization, FITC-DNA; Hepatocyte nuclear factor 4-alpha (Homo sapiens), P41235; AID 1224865, 2016; 1 h; activity change, % at 10 µM; 0.3% of 360,000 active; in the data active means activity change above about 30%, passing the limit was not always enough
PP1 counter – PP1-alpha phosphatase inhibitors, primary screen, counter-screen for PP5 inhibitor project, biochemical, fluorescence, OMFP substrate, single point | Serine/threonine-protein phosphatase PP1-alpha catalytic subunit (Homo sapiens), P62136 | purified PP1alpha | inhibition, % at 6.7 µM | 0.9% of 320,000 active | AID 2235, 2010;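 active means inhibition above the mean inhibition of all tested compounds plus 3 SD, computed separately for each screening campaign, cut at about 15% in these data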
Rpn11 block – Rpn11 (PSMD14) deubiquitinase inhibitors, primary screen, biochemical, fluorescence polarization, uHTS | 0.59% of 360,000 active | inhibition, % at 20 µM | 26S proteasome non-ATPase regulatory subunit 14 (Homo sapiens), O00487 | AID 588493, 2011 | human 26S proteasome, Ub4-pepOG fluorescence polarization; 20S core pre-blocked with epoxomicin;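 active means inhibition at 20 µM, scaled to each plate's controls, above about 33%, limit read from the data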
TPT1 inh confirm – Candida albicans TPT1 inhibitors, confirmation, biochemical, fluorescence polarization, triplicate | shares compounds with TPT1 inhibitor | recombinant caTPT1, RNase T1 coupled | inhibition, % at 5 µM | 74% of 2,400 active;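 active means inhibition above the primary screen limit, the mean inhibition of all tested compounds plus 3 SD, cut at about 25% in these data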
RNase T1 counter – RNase T1 inhibitors, counter-screen for TPT1 inhibitor project, biochemical, fluorescence polarization | 83% of 2,400 active | RNase T1 cleavage, 1536-well | shares compounds with TPT1 inhibitor | inhibition, % at 5 µM;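 active means inhibition above the solvent-only control well mean plus 3 SD, limit set per screening run, cut at about 23% in these data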;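 further: inhibitors block cleavage so intact labeled substrate keeps polarization high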
PP1 inh confirm – PP1 phosphatase inhibitors, confirmation, biochemical, fluorescence, OMFP substrate, triplicate | shares compounds with PP1 counter | purified PP1alpha | inhibition, % at 6.7 µM | 52% of 1,900 active | AID 2358, 2010;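 active means mean PP1 inhibition above a set limit taken from the earlier primary screen, cut at about 15% in these data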
PP5 inh counter – PP5 phosphatase inhibition by PP1 hits, confirmation, counter-screen for PP1 inhibitor project, biochemical, fluorescence, triplicate | shares compounds with PP1 counter | purified PP5c, OMFP fluorescence | inhibition, % at 6.7 µM | 4% of 1,900 active | AID 2360, 2010;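 active means mean PP5 inhibition over triplicate wells above about 9.5% taken from the earlier PP1 screen, limit read from the data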
Rpn11 inh conf – Rpn11 (PSMD14) deubiquitinase inhibitors, confirmation, biochemical, fluorescence polarization, single concentration; inhibition, % at 20 µM; purified human 26S proteasome, Ub4-pepOG fluorescence polarization; proteasome pretreated with epoxomicin; shares compounds with Rpn11 block; 29% of 1,900 active
MMP-2 counter – MMP-2 enzyme inhibition, confirmation, counter-screen for RPN11 inhibitor project, biochemical, fluorescence, single concentration; recombinant MMP-2, FRET peptide cleavage fluorescence; 4% of 1,900 active; AID 602330, 2012; inhibition, % at 20 µM; shares compounds with Rpn11 block;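 further: human MMP-2 activated beforehand with APMA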
Target sequence (P08253 whole entry, looked up): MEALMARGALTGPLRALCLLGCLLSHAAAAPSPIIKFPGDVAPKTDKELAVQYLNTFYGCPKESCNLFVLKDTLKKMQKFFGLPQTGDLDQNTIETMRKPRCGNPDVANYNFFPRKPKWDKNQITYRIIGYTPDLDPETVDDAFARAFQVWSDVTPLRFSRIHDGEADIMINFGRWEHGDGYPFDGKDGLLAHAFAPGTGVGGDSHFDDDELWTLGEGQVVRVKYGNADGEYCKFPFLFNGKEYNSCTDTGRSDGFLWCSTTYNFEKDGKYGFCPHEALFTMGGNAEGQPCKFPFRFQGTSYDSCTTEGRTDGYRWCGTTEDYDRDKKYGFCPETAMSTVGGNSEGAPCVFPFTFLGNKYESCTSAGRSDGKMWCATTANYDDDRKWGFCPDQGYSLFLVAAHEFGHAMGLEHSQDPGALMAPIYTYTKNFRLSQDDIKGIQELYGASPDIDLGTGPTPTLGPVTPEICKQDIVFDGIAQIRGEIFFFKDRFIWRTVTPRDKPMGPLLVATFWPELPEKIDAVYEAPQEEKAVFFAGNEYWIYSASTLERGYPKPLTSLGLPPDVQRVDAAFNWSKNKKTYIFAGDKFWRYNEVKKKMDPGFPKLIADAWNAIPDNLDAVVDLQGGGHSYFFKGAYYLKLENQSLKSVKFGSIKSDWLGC
Thrombin FP – bovine thrombin protease inhibition, confirmation, counter-screen for Rpn11 inhibitor project, biochemical, fluorescence polarization, single concentration; 13% of 1,900 active; inhibition, % at 20 µM; shares compounds with Rpn11 block; bovine thrombin cleavage of Ub4-pepOG; AID 602333, 2012;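 active means mean inhibition at least 40% at 20 µM, or signal 3 deviations below plate average, so some actives read negative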
Of the large screens only hits and unclear results are named; the others gave an inactive call (follow-up assays come after a bar, where shown). Unless noted, no stated cut-off is given here; in the data, active means inhibition above about 40%; inactive means the rest.

O=C(CSc1nc2cc(Cl)ccc2s1)c1cc2ccccc2o1	TPT1 inhibitor 78, Rpn11 block 55 | TPT1 inh confirm inactive | RNase T1 counter 27 | Rpn11 inh conf 45 | MMP-2 counter inactive | Thrombin FP inactive
O=C(NCCc1ccccc1)c1cc(S(=O)(=O)N2CCOCC2)ccc1F	none
COc1cc(OC)cc(C2=Cc3ccc(OC)cc3C(CC(C)=O)N2c2ccc(-c3cncnc3)cc2)c1 (centres undefined)	none (no result: TPT1 inhibitor, PP1 counter, Rpn11 block)
COc1ccc2o/c(=N/NC(=O)c3cccs3)c(C(N)=O)cc2c1	TPT1 inhibitor 51.6, Rpn11 block 44.4 | TPT1 inh confirm 67.6 | RNase T1 counter 78.7 | Rpn11 inh conf 70.2 | MMP-2 counter inactive | Thrombin FP 43.1
O=C1c2cccnc2C(=O)N1Cc1ccc(F)cc1S(=O)(=O)NCc1ccco1	none
COc1cnc(-c2ccccn2)[nH]c1=O	none
CC(=O)NC(CC(=O)O)c1ccccc1 (centres undefined)	none
COc1ccccc1/C=C/C(=O)OCC(=O)N1c2ccccc2CC1C (centres undefined)	none (no result: TPT1 inhibitor)
O=[N+]([O-])c1ccc(N/N=C/c2cccc(O)c2)cc1	TPT1 inhibitor 45.4, Rpn11 block 45.6 | TPT1 inh confirm 54.6 | RNase T1 counter 66.4 | Rpn11 inh conf inactive | MMP-2 counter inactive | Thrombin FP inactive
c1cc(Nc2cccc3nccnc23)c2nccnc2c1	TPT1 inhibitor 25, Rpn11 block 34 | TPT1 inh confirm 25 | RNase T1 counter 35 | Rpn11 inh conf inactive | MMP-2 counter inactive | Thrombin FP inactive
Cc1ccc(C(=O)NNC(=O)c2ccc3ccccc3c2O)cc1	none
O=C(Nc1nc2c(s1)CN(Cc1ccccc1)CC2)c1c(F)cccc1F	TPT1 inhibitor 24.4, Rpn11 block 46.1 | TPT1 inh confirm 36.8 | RNase T1 counter 48.8 | Rpn11 inh conf inactive | MMP-2 counter inactive | Thrombin FP inactive
Cc1ccc2c(c1)cc1c(=O)n(CC(=O)NCc3ccccn3)nc(C)n12	none
O=[S@]1Oc2ccccc2-c2ccccc21	none
Cc1cc(O)c(C(C)C)cc1N=Nc1ccccc1C(=O)O	TPT1 inhibitor 26, Rpn11 block 41 | TPT1 inh confirm 31 | RNase T1 counter 48 | Rpn11 inh conf inactive | MMP-2 counter inactive | Thrombin FP inactive
CCN(CC)C(=O)C1=C(C)N(Cc2ccc(F)cc2)C(=O)C(CC(=O)NCCN2CCOCC2)C1 (centres undefined)	none (no result: TPT1 inhibitor, PP1 counter)
NS(=O)(=O)c1ccc(Nc2ccc([N+](=O)[O-])c3nonc23)cc1	TPT1 inhibitor 38, Rpn11 block 56 | TPT1 inh confirm 48 | RNase T1 counter 62 | Rpn11 inh conf 45 | MMP-2 counter inactive | Thrombin FP inactive
CCOC(=O)c1c(C)[nH]c(O)c1C=Nc1ccc(C(F)(F)F)cc1	TPT1 inhibitor 36, Rpn11 block 49 | TPT1 inh confirm 30 | RNase T1 counter 40 | Rpn11 inh conf inactive | MMP-2 counter inactive | Thrombin FP inactive
CCc1nnc(NC(=O)c2sc3nc4cc(C)ccc4cc3c2N)s1	TPT1 inhibitor 27, Rpn11 block 71 | TPT1 inh confirm 28 | RNase T1 counter 41 | Rpn11 inh conf inactive | MMP-2 counter inactive | Thrombin FP inactive
O=C(C1=C(O)C(=O)N(c2ncccn2)C1c1ccc(Cl)c(Cl)c1)c1ccco1 (centres undefined)	TPT1 inhibitor 28, CSN deneddyl inh 48, Rpn11 block 41 | TPT1 inh confirm 30 | RNase T1 counter 39 | Rpn11 inh conf inactive | MMP-2 counter inactive | Thrombin FP inactive
N#Cc1c(SCC(=O)Nc2nncs2)sc2c(O)cc(=O)[nH]c12	TPT1 inhibitor 76.2, PP1 counter 42.0, Rpn11 block 52.7 | TPT1 inh confirm inactive | RNase T1 counter inactive | PP1 inh confirm inactive | PP5 inh counter inactive | Rpn11 inh conf inactive | MMP-2 counter 52.1 | Thrombin FP inactive
OCc1ccc(-c2cncc3nccn23)cc1	none (no result: TPT1 inhibitor, PP1 counter)
O=C(CCN1C(=O)/C(=C\c2cccc(Br)c2)SC1=S)N1CCOCC1	none
CC[C@]12c3[nH]c4cc(-c5ccco5)ccc4c3CCN1C(=O)[C@@H](CC(=O)NCc1ccc(OC)c(OC)c1)C[C@@H]2C(=O)N1CCN(C(=O)C2CC2)CC1	none (no result: TPT1 inhibitor, PP1 counter)

Source: PubChem BioAssay
